We go through one compound from ChEMBL document CHEMBL4725346, “Syntheses and Evaluation of New Bisacridine Derivatives for Dual Binding of G-Quadruplex and i-Motif in Regulating Oncogene c-myc Expression” (J Med Chem, 2020).

Series [1] is described as follows: Stabilization of 5'-FAM/3'-TAMRA labeled hairpin DNA F10T (unknown origin) assessed as change in melting temperature at 1 uM by FRET assay (reference value: 59.1 degreeC).
Series [2] is described as follows: Binding affinity to 5'-biotin labeled c-myc promoter i-motif DNA Py33 (unknown origin) by surface plasmon resonance method. The procedure, abridged: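 SPR: 5'-biotin DNA diluted to 1 μM and captured (1000 RU) on a sensor chip, with a blank cell as reference. Running buffers: Py33 in 20 mM MES pH 5.8, 100 mM KCl, 0.05% Tween-20; Pu27 and duplex in 50 mM Tris-HCl pH 7.4, 100 mM KCl. Six ligand concentrations serially diluted from DMSO stock. Association 260 s, dissociation 300 s at 25 °C; NaOH regeneration; blank sensorgrams subtracted.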
(In general: SPR reads the build-up and loss of mass on a sensor chip optically.)

Series [3] is described as follows: Stabilization of c-myc promoter i-motif DNA Py33 (unknown origin) assessed as decrease in positive peak intensity at pH 5.5 measured at 288 nanometer by CD spectroscopy. The procedure, abridged: (§1)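 Py33 at 1 µM in 1× BPES pH 5.5 (pH 6.8 random-coil reference), with or without ligand. Annealed at 95 °C for 5 min, cooled, kept at 4 °C overnight. CD spectra in a 4 mm cuvette over 230–350 nm, three scans averaged, buffer-corrected; peaks followed at 288 and 260 nm.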

The nature of series [4]: Stabilization of c-myc promoter i-motif DNA Py33 (unknown origin) assessed as reduction in appearance of random coil confirmation at pH 5.5 by CD spectroscopy. The procedure, abridged: as §1
Series [5] concerns Quadruplex DNA. The series can be described thus: Stabilization of c-myc promoter G-quadruplex DNA Pu27 (unknown origin) assessed as effect on melting temperature at 5 uM by CD spectroscopy. It counts as nucleic-acid assay. The procedure, abridged:
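CD melting: Pu27 diluted to 1 µM in 10 mM Tris-HCl, 5 mM KCl, pH 7.4, with or without ligand. Annealed at 95 °C for 5 min, slowly cooled, then heated at 1 °C/min while monitoring 260 nm. Tm obtained by curve fitting.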

Series [6] can be described thus: Stabilization of c-myc promoter i-motif DNA Py33 (unknown origin) by 1H NMR spectra analysis. The procedure, abridged: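 1D ¹H NMR titration with water suppression at 25 °C on a 600 MHz spectrometer. DNA at 0.5 mM in 10% D₂O/90% H₂O: Pu27 in 10 mM Tris-HCl pH 7.4, Py33 in 1× BPES pH 6.4. Annealed at 95 °C for 5 min before titration; ligand stock in d₆-DMSO.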

In series [7] the test system is HeLa. The series can be described thus: Antiproliferative activity against human Hela cells after 48 hrs by MTT assay. It counts as functional, cell-based. In short, it runs like this:
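Cells seeded at 5.0×10^3 per well, pre-incubated 12 h at 37 °C, 5% CO2, then exposed to compounds for 48 h; DMSO-only control. MTT (2.5 mg/mL) added for 4 h, formazan dissolved in DMSO, absorbance at 570 nm. Each dose tested in triplicate; IC50 from percentage survival relative to negative control.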
Background: Tetrazolium assays rely on reduction of a dye to a coloured formazan, in cell work by metabolically active cells.

The nature of series [8]: Drug uptake in human SiHa cells. It counts as ADME, cell-based.
In series [9] the test system is Quadruplex DNA. Put plainly: Binding affinity to c-myc promoter G-quadruplex/i-motif in human SiHa cells assessed as reduction in c-myc mRNA level at 2.5 uM incubated for 24 hrs by qRT-PCR analysis. The format is cell-based. Also on record: scale not given: the % may be the effect or the level left. The procedure, abridged:
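SiHa cells at 0, 0.625, 1.25 and 2.5 μM for 24 h; DMSO control. Total RNA extracted with TRIzol. 1.5 μg RNA reverse-transcribed with oligo dT18 and M-MLV (42 °C 60 min). PCR of 30 cycles (95/58/72 °C), products run on 1.2% agarose. β-actin as internal control; three repeats.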
For orientation: In qPCR the cycle at which signal appears reflects the starting amount.

Series [10] has as its system Quadruplex DNA. The series can be described thus: Binding affinity to c-myc promoter G-quadruplex/i-motif in human Raji cells assessed as reduction in c-myc mRNA transcription incubated for 24 hrs. The note with it: dose microM 0.16-2.5, time 24.0 hrs. The format is cell-based.
For series [11], the system named is Quadruplex DNA. The series can be described thus: Binding affinity to c-myc promoter G-quadruplex/i-motif in human SiHa cells assessed as reduction in c-myc expression at 5 uM incubated for 24 hrs by Western blot analysis. It counts as cell-based. Also on record: scale not given: the % may be the effect or the level left.
The subject of series [12] is SiHa. The series can be described thus: Inhibition of cell invasion in human SiHa cells at 0.5 uM by transwell assay relative to control. The format is functional. In short, it runs like this: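 Transwell assay: SiHa cells incubated 24 h with 0.5 µM compound. Cell […] through the transwell was compared with an untreated control.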
In series [13] the test system is SiHa. Put plainly: Induction of cell cycle arrest in human SiHa cells assessed as accumulation of cells at S phase at 0.15 uM after 24 hrs by propidium iodide staining based flow cytometry (reference value: 17.74%). The format is functional.
Series [14] has as its system SiHa. The series can be described thus: Induction of cell cycle arrest in human SiHa cells assessed as accumulation of cells at G0/G1 phase at 0.30 uM after 24 hrs by propidium iodide staining based flow cytometry (reference value: 42.28%). The format is functional. The note with it: dose 0.3 µM.
The subject of series [15] is SiHa. Put plainly: Induction of cell cycle arrest in human SiHa cells assessed as accumulation of cells at G2/M phase at 0.30 uM after 24 hrs by propidium iodide staining based flow cytometry (reference value: 29.71%). It counts as functional. The following applies: dose 0.3 µM.
Series [16] relates to SiHa. Put plainly: Induction of cell cycle arrest in human SiHa cells assessed as accumulation of cells at G0/G1 phase at 0.60 uM after 24 hrs by propidium iodide staining based flow cytometry (reference value: 42.28%). It counts as functional. The following applies: dose 0.6 µM.
The subject of series [17] is SiHa. The series can be described thus: Induction of cell cycle arrest in human SiHa cells assessed as accumulation of cells at G2/M phase at 0.60 uM after 24 hrs by propidium iodide staining based flow cytometry (reference value: 29.71%). The format is functional. The following applies: dose 0.6 µM.
Series [18] deals with SiHa. The series can be described thus: Induction of apoptosis in human SiHa cells assessed as early apoptotic cells at 1.2 uM after 24 hrs by annexin V/FITC-propidium iodide staining-based flow cytometric method ( Rvb = 0.3%). The format is functional.
For series [19], the system named is SiHa. Put plainly: Induction of apoptosis in human SiHa cells assessed as late apoptotic cells at 1.2 uM after 24 hrs by annexin V/FITC-propidium iodide staining-based flow cytometric method ( Rvb = 0.4%). It counts as functional.
Series [20] concerns SiHa. The series can be described thus: Induction of apoptosis in human SiHa cells assessed as late apoptotic cells at 2.4 uM after 24 hrs by annexin V/FITC-propidium iodide staining-based flow cytometric method ( Rvb = 0.4%). The format is functional.
Series [21] deals with SiHa. Put plainly: Induction of apoptosis in human SiHa cells assessed as decrease in caspase-7 level incubated for 24 hrs by Western blot analysis. The format is functional, cell-based. The following applies: dose microM 0.6-2.4, time 24.0 hrs.
For series [22], the system named is SiHa. The series can be described thus: Induction of apoptosis in human SiHa cells assessed as increase in cleaved caspase-7 level incubated for 24 hrs by Western blot analysis. It counts as functional, cell-based. The following applies: dose microM 0.6-2.4, time 24.0 hrs.
In series [23] the test system is SiHa. The series can be described thus: Antitumor activity against human SiHa cells xenografted in BALB/c nude mouse assessed as reduction in tumor volume at 15 mg/kg, ip administered once per 2 days for 18 days (reference value: 750 mm3). It counts as functional. The note with it: time 18 day. The procedure, abridged:
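SiHa tumor fragments from donor xenografts (grown to about 1,000 mm³) implanted in the underarm of female BALB/c nude mice; six per group. Dosed ip once every two days for 18 days, saline as negative control, cisplatin 0.2 mg/kg as positive control. Tumor volume = length × width²/2. Tumors weighed at sacrifice.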

The test system of series [24] is Quadruplex DNA. Put plainly: Binding affinity to 5'-biotin labeled c-myc promoter G-quadruplex DNA Pu27 (unknown origin) by UV titration method. It counts as nucleic-acid assay.

Molecules are shown by their SMILES. Activity calls are given as the source filed them. The rule behind the calls is not given here.

A word on the ΔTm: it is the change in melting temperature against a reference sample. In general, Kd refers to a measure of binding affinity in units of concentration. As a reminder, the IC50 is the concentration that inhibits the measured activity by half. What is called inhibition is how much of the control response was suppressed. In the case of `Cc1ccc2nc3ccc(C)cc3c(NCCCNCCNCCCNc3c4cc(C)ccc4nc4ccc(C)cc34)c2c1`, in [1], the ΔTm stood at 4.5 °C. The compound also returned a Kd in series [2] of 2.4 µM. The result in [3], in series [4], in [5], in series [6] and in series [24] was Active. In series [7], the midpoint of inhibition, the IC50, lay at 0.45 µM. In addition, the Drug uptake result in series [8] was “Active”. The Activity was below 76.9% in series [9]; “Dose-dependent effect” in series [10]; below 92.2% in [11]; 16.96% in series [13]; 30.44% in series [14]; 42.47% in [15]. Besides, the Activity was 16.87% in series [16]; 56.91% in [17]; 43.2% in [18]; 18.7% in series [19]; 27.5% in series [20]; “Dose-dependent effect” in series [21]. Also, the Activity entry is “Dose-dependent effect” in [22] and 450 mm3 in [23]. Also, the inhibition at 0.5 µM in series [12] was 85%.
